Measurements: paper PMC4198695 (Neoplasia (New York, N.Y.), 2014)

Key:
U87 glioblastoma cells = experiment: MTT toxicity assay, U87; type: cell-based; conditions: Homo sapiens, 168 h, read-out: IC50 (MTT assay), U87, 7 days incubation
Method in brief: (§1)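 U87 (2.5 × 10^3) or U251 (5 × 10^3) cells per well were incubated 24 h at 37 °C. Medium was then replaced with test compound at 100, 33, 10, 3.3, 1, 0.3, 0.1 and 0.03 μM, in triplicate, for 7 days at 37 °C. Cells received 10% MTT in medium for 4 h, then solubilization solution. Absorbance was read at 570 nm with 690 nm background, and percent survival calculated versus control wells.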

U251 glioblastoma cells = experiment: MTT toxicity assay, U251; type: cell-based; conditions: Homo sapiens, U-251, 168 h, read-out: IC50 (MTT assay), U251, 7 days incubation
Method in brief: as §1

U87 cells = experiment: Clonogenic proliferation assay, U87; type: cell-based, human; conditions: U87, 10 μM for 24 h, then 14 days drug-free
Method in brief: (§2)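 Cells were seeded in 6-well plates in 6 replicates: U87 at 5 × 10^2 cells/well, U251 at 1 × 10^3 cells/well. After 24 h at 37 °C they were exposed to 10 μM test compound or drug-free medium for 24 h. Cells were then PBS-washed and grown 14 days drug-free, stained with 0.5% crystal violet for 30 min, and colonies counted. Survival was normalized to drug-free control.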

U251 cells = experiment: Clonogenic proliferation assay, U251; type: cell-based, human; conditions: U251, 10 μM for 24 h, then 14 days drug-free
Method in brief: as §2

[1] = humans, twice daily; cited from earlier work

## O=C(c1cc(Cc2n[nH]c(=O)c3ccccc23)ccc1F)N1CCN(C(=O)C2CC2)CC1 [Olaparib, 4-[3-(4-cyclopropanecarbonylpiperazine-1-carbonyl)-4-fluorobenzyl]-2H-phthalazin-1-one]
U87 glioblastoma cells
  IC50: 23.8 ± 1.3 µM
U251 glioblastoma cells
  IC50: 5.5 ± 1.2 µM
U87 cells
  decrease in number of surviving colonies: 20-30%
U251 cells
  cell survival rate normalized to control: 46.9%
[1]
  maximum tolerated dose: 400 mg
